Experimental data: ChEMBL document CHEMBL1124840 (J Med Chem, 1990)
Activity calls are given as the source filed them. The rule behind the calls is not given here. Positions of bridges follow the written chain, without caps; N, C: chain ends. Non-standard residues stand in square brackets, D forms with d. Residues, ends and D or L forms follow the SMILES beside them. Pen = CC(C)(S)[C@H](N)C(=O)O; hCys = N[C@@H](CCS)C(=O)O; Sar = CNCC(=O)O

Tests used:
[1] = target: T1, Angiotensin II receptor (AT-1) type-1 (Rattus norvegicus, UniProt P29089+P25095); experiment: Concentration required to 50% inhibition in specific binding of [125- I]A-II to Angiotensin II receptor in rat uterine membrane; format: cell membranes
T1 sequence (P29089 whole entry): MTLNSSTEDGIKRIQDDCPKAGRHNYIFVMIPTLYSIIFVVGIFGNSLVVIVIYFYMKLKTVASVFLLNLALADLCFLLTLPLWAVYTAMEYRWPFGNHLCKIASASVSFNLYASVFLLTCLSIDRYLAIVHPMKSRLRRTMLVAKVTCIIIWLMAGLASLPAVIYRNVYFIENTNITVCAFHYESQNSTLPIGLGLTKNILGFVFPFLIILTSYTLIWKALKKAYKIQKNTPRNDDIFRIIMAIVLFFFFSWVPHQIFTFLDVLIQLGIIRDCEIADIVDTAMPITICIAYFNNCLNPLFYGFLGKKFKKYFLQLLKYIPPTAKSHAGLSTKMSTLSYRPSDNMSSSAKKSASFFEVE
T1 sequence (P25095 whole entry): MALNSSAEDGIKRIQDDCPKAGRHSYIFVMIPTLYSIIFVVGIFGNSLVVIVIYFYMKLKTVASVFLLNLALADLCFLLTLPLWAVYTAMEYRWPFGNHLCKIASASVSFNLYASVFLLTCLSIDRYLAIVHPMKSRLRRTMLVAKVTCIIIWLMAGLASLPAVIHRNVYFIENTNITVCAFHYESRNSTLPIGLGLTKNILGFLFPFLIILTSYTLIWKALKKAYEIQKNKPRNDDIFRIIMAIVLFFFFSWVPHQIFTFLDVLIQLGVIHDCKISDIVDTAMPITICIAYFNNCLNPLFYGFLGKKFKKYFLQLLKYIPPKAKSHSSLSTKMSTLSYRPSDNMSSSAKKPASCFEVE
Summary of the method: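 Rat uterine membranes were homogenized in ice-cold Dulbecco's PBS with 5 mM EDTA, spun at 1500g then 100000g, and resuspended in 2 mM EGTA/50 mM Tris-HCl pH 7.5. Nonspecific binding was defined with 10 µM AII. IC50 came from nonlinear least-squares fits, triplicate means.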

Oryctolagus cuniculus [2] = organism: Oryctolagus cuniculus; experiment: No contractile activity was observed up to 10 uM concentration in rabbit aortic rings; NA = no activity; format: functional; details: Aorta
Summary of the method: (§1)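 Aortic rings were taken from male New Zealand white rabbits (2–2.5 kg) and tested at analogue concentrations up to 10 µM. pD2 was calculated from the analogue's concentration/response curve.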

Oryctolagus cuniculus [3] = organism: Oryctolagus cuniculus; experiment: No contractile activity was observed up to 10 uM concentration in rabbit aortic rings relative to angiotensin II; NA = no activity; format: functional; details: Aorta
Summary of the method: (§2)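 Aortic rings were taken from male New Zealand white rabbits (2–2.5 kg) and tested at analogue concentrations up to 10 µM. Potency is relative to the AII concentration/response curve run at the same time on a paired ring from the same aorta.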

Oryctolagus cuniculus [4] = organism: Oryctolagus cuniculus; experiment: Contractile activity in rabbit aortic rings relative to angiotensin II.; format: functional, Aorta; summary of the method: as §2
Oryctolagus cuniculus [5] = organism: Oryctolagus cuniculus; experiment: Contractile activity in rabbit aortic rings.; format: functional, Aorta; summary of the method: as §1
[6] = target: Type-1 angiotensin II receptor (Oryctolagus cuniculus) (UniProt P34976); experiment: pA2 value for Angiotensin II receptor
Type-1 angiotensin II receptor (Oryctolagus cuniculus), sequence (P34976 whole entry, looked up): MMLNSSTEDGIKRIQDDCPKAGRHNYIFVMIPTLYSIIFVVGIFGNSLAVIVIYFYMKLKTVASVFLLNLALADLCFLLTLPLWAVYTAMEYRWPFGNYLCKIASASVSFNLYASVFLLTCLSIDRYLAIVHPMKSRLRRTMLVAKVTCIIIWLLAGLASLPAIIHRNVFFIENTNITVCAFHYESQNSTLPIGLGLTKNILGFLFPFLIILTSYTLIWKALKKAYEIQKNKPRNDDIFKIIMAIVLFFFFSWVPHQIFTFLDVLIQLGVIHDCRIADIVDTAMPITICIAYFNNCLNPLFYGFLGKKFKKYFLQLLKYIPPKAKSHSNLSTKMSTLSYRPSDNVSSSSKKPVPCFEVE

Molecule	IC50 [1] [nM]	pD2 (Oryctolagus cuniculus [2])	Relative potency (Oryctolagus cuniculus [3])	Relative potency (Oryctolagus cuniculus [4])	pD2 (Oryctolagus cuniculus [5])	Kb [6] [nM]
CC(=O)NCSC[C@H](NC(=O)[C@H](CCCN=C(N)N)NC(=O)[C@@H](N)CC(=O)O)C(=O)N[C@@H](Cc1ccc(O)cc1)C(=O)N[C@H](CSCNC(C)=O)C(=O)N[C@@H](Cc1c[nH]cn1)C(=O)N1CCC[C@H]1C(=O)N[C@@H](Cc1ccccc1)C(=O)O	10000	inactive	inactive	–	–	–
CC1(C)SSC(C)(C)[C@@H](C(=O)N[C@@H](Cc2c[nH]cn2)C(=O)N2CCC[C@H]2C(=O)N[C@@H](Cc2ccccc2)C(=O)O)NC(=O)[C@H](Cc2ccc(O)cc2)NC(=O)[C@H]1NC(=O)[C@H](CCCN=C(N)N)NC(=O)[C@@H](N)CC(=O)O (H-DR[Pen]Y[Pen]HPF-OH; disulfide 3-5)	2.6	–	–	0.0001	5	–
CC[C@H](C)[C@H](NC(=O)[C@@H]1CCCN1C(=O)[C@H](Cc1c[nH]cn1)NC(=O)[C@@H]1CCSSCC[C@H](NC(=O)[C@H](CCCN=C(N)N)NC(=O)CNC)C(=O)N[C@@H](Cc2ccc(O)cc2)C(=O)N1)C(=O)O (H-[Sar]R[hCys]Y[hCys]HPI-OH; disulfide 3-5)	0.9	inactive	inactive	–	–	0.813
NC(N)=NCCC[C@H](NC(=O)[C@@H](N)CC(=O)O)C(=O)N[C@H]1CSSC[C@H](C(=O)N[C@@H](Cc2c[nH]cn2)C(=O)N2CCC[C@H]2C(=O)N[C@@H](Cc2ccccc2)C(=O)O)NC(=O)[C@H](Cc2ccc(O)cc2)NC1=O	10000	inactive	inactive	–	–	–
CC(=O)NCSC[C@H](NC(=O)[C@H](Cc1ccc(O)cc1)NC(=O)[C@@H](CSCNC(C)=O)NC(=O)[C@H](CCCN=C(N)N)NC(=O)[C@@H](N)CC(=O)O)C(=O)N[C@@H](Cc1c[nH]cn1)C(=O)N1CCC[C@H]1C(=O)N[C@@H](Cc1ccccc1)C(=O)O	> 10000	inactive	inactive	–	–	–
NC(N)=NCCC[C@H](NC(=O)[C@@H](N)CC(=O)O)C(=O)N[C@@H]1CSSC[C@@H](C(=O)N[C@@H](Cc2c[nH]cn2)C(=O)N2CCC[C@H]2C(=O)N[C@@H](Cc2ccccc2)C(=O)O)NC(=O)[C@H](Cc2ccc(O)cc2)NC1=O	–	inactive	inactive	–	–	–
NC(N)=NCCC[C@H](NC(=O)[C@@H](N)CC(=O)O)C(=O)N[C@H]1CSSC[C@@H](C(=O)N[C@@H](Cc2c[nH]cn2)C(=O)N2CCC[C@H]2C(=O)N[C@@H](Cc2ccccc2)C(=O)O)NC(=O)[C@H](Cc2ccc(O)cc2)NC1=O	43	–	–	<0.0001	<5	–
CC1(C)SSC[C@@H](C(=O)N[C@@H](Cc2c[nH]cn2)C(=O)N2CCC[C@H]2C(=O)N[C@@H](Cc2ccccc2)C(=O)O)NC(=O)[C@H](Cc2ccc(O)cc2)NC(=O)[C@H]1NC(=O)[C@H](CCCN=C(N)N)NC(=O)[C@@H](N)CC(=O)O (H-DR[Pen]YCHPF-OH; disulfide 3-5)	58	–	–	0.0001	5	–
NC(N)=NCCC[C@H](NC(=O)[C@@H](N)CC(=O)O)C(=O)N[C@H]1CCSSCC[C@@H](C(=O)N[C@@H](Cc2c[nH]cn2)C(=O)N2CCC[C@H]2C(=O)N[C@@H](Cc2ccccc2)C(=O)O)NC(=O)[C@H](Cc2ccc(O)cc2)NC1=O (H-DR[hCys]Y[hCys]HPF-OH; disulfide 3-5)	2.1	–	–	0.49	8.48	–
CC(=O)NCSC[C@H](NC(=O)[C@H](CCCN=C(N)N)NC(=O)[C@@H](N)CC(=O)O)C(=O)N[C@@H](Cc1ccc(O)cc1)C(=O)N[C@@H](CSCNC(C)=O)C(=O)N[C@@H](Cc1c[nH]cn1)C(=O)N1CCC[C@H]1C(=O)N[C@@H](Cc1ccccc1)C(=O)O	10000	–	–	<0.0001	<5	–
NC(N)=NCCC[C@H](NC(=O)[C@@H](N)CC(=O)O)C(=O)N[C@H]1CSSCC[C@@H](C(=O)N[C@@H](Cc2c[nH]cn2)C(=O)N2CCC[C@H]2C(=O)N[C@@H](Cc2ccccc2)C(=O)O)NC(=O)[C@H](Cc2ccc(O)cc2)NC1=O (H-DRCY[hCys]HPF-OH; disulfide 3-5)	13	–	–	0.012	6.98	–
CC1(C)SSC[C@H](NC(=O)[C@H](CCCN=C(N)N)NC(=O)[C@@H](N)CC(=O)O)C(=O)N[C@@H](Cc2ccc(O)cc2)C(=O)N[C@@H]1C(=O)N[C@@H](Cc1c[nH]cn1)C(=O)N1CCC[C@H]1C(=O)N[C@@H](Cc1ccccc1)C(=O)O (H-DRCY[Pen]HPF-OH; disulfide 3-5)	1.3	–	–	0.001	5.8	–
H-DRCYIHPF-OH	15	–	–	0.092	7.68	–
H-DRVYCHPF-OH	20	–	–	0.031	7.21	–
CC[C@H](C)[C@H](NC(=O)[C@H](Cc1ccc(O)cc1)NC(=O)[C@@H](NC(=O)[C@H](CCCNC(=N)N)NC(=O)[C@@H](N)CC(=O)O)C(C)C)C(=O)N[C@@H](Cc1cnc[nH]1)C(=O)N1CCC[C@H]1C(=O)N[C@@H](Cc1ccccc1)C(=O)O [ANGIOTENSIN II]	–	–	–	–	8.81	–
NC(N)=NCCC[C@H](NC(=O)[C@@H](N)CC(=O)O)C(=O)N[C@H]1CCSSC[C@@H](C(=O)N[C@@H](Cc2c[nH]cn2)C(=O)N2CCC[C@H]2C(=O)N[C@@H](Cc2ccccc2)C(=O)O)NC(=O)[C@H](Cc2ccc(O)cc2)NC1=O (H-DR[hCys]YCHPF-OH; disulfide 3-5)	10	–	–	0.001	5.91	–
